The nature of data set [1]: in vivo. As to conditions: rat, liver, po, 10 mg/kg.
Data set [2] deals with Mus musculus. Description: Antidiabetic activity in diet induced obese C57Bl/6J mouse assessed as plasma cholesterol level at 1 mg/kg, po qd administered for 4 weeks (reference value: 154.3 +/- 8.6 mg/dL). It is filed as functional.
The subject of data set [3] is Salmonella typhimurium. Nature of the data set: Genotoxicity in Salmonella typhimurium by Ames test. It counts as toxicity, organism-based. As to conditions: salmonella enterica subsp. enterica serovar typhimurium. Background: In the Ames test, an excess of revertant colonies over the control signals mutagenicity.
Data set [4] in a line: in vivo. As to conditions: rat, adipose tissue, po, 10 mg/kg.
Data set [5] relates to Mus musculus. Nature of the data set: Antidiabetic activity in diet induced obese C57Bl/6J mouse assessed as liver triglyceride level at 3 mg/kg, po qd administered for 4 weeks (reference value: 210.5 +/- 15.4 mg/g). It counts as functional.
A short description of data set [6]: Plasma concentration in C57Bl/6J mouse at 3 mg/kg, po 22 hrs post last dose. It counts as ADME, organism-based. On the set-up: dose 3 mg/kg, route oral. The method in brief: (§1)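 C57Bl/6J mice, 20 weeks old, kept on a high-fat/high-fructose diet (diet-induced obese), were dosed orally once daily for 4 weeks at 1, 3 or 10 mg/kg/day in methylcellulose-Tween 80 vehicle. Lean and obese vehicle-treated controls were included, with n = 9–10 per group. Food intake and body weight were followed. Plasma drug levels were taken at study end, about 22 h after the last dose.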

The subject of data set [7] is Mus musculus. Nature of the data set: Inhibition of 11beta-HSD1 in mouse liver at 3 mg/kg, po after 24 hrs. It counts as functional. The method in brief: (§2)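 Pharmacodynamic study in mice: single oral 3 mg/kg dose, with liver and fat 11β-HSD1 activity followed over 24 h post-dosing.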
Data set [8] deals with Mus musculus. Description: Antidiabetic activity in po dosed C57Bl/6J mouse assessed as reduction in plasma glucose level administered for 4 weeks. It is filed as functional, organism-based.
Data set [9] has as its system Mus musculus. Description: Inhibition of 11beta-HSD1 in mouse adipose tissue at 3 mg/kg, po after 24 hrs. It counts as functional. The method in brief:
as §2

Data set [10] has as its system Mus musculus. Description: Antidiabetic activity in diet induced obese C57Bl/6J mouse assessed as increase of glucose tolerance at 10 mg/kg, po after 3 weeks by oral glucose tolerance test. It counts as functional.
The subject of data set [11] is Mus musculus. Nature of the data set: Inhibition of 11beta-HSD1 in mouse liver at 3 mg/kg, po after 7 hrs. It is filed as functional. The method in brief:
as §2

Data set [12] is described as follows: in vivo. As to conditions: rat, brain, po, 10 mg/kg.
The nature of data set [13]: Volume of distribution at steady state in rat at 3 mg/kg, iv and 10 mg/kg, po. As to conditions: in vivo, read-out: Vdss. It counts as ADME, organism-based.
The subject of data set [14] is Mus musculus. Description: Antidiabetic activity in diet induced obese C57Bl/6J mouse assessed as plasma insulin level at 3 mg/kg, po qd administered for 4 weeks (reference value: 3.6 +/- 0.2 ng/mL). It is filed as functional.
The subject of data set [15] is Mus musculus. Description: Antidiabetic activity in diet induced obese C57Bl/6J mouse assessed as plasma cholesterol level at 3 mg/kg, po qd administered for 4 weeks (reference value: 154.3 +/- 8.6 mg/dL). It is filed as functional.
For data set [16], the system named is Mus musculus. Nature of the data set: Antidiabetic activity in diet induced obese C57Bl/6J mouse assessed as plasma triglyceride level at 10 mg/kg, po qd administered for 4 weeks (reference value: 36.2 +/- 2.1 […]). It is filed as functional.
In data set [17] the test system is Mus musculus. Description: Antidiabetic activity in diet induced obese C57Bl/6J mouse assessed as plasma leptin level at 3 mg/kg, po qd administered for 4 weeks (reference value: 22.5 +/- 2.4 ng/mL). It is filed as functional.
Data set [18] can be described thus: Plasma concentration in C57Bl/6J mouse at 10 mg/kg, po 22 hrs post last dose. It is filed as ADME, organism-based. The arrangement: dose 10 mg/kg, route oral. The method in brief:
as §1

Data set [19] deals with Mus musculus. Nature of the data set: Antidiabetic activity in diet induced obese C57Bl/6J mouse assessed as plasma leptin level at 10 mg/kg, po qd administered for 4 weeks (reference value: 22.5 +/- 2.4 ng/mL). It counts as functional.
The test system of data set [20] is Mus musculus. Nature of the data set: Antidiabetic activity in diet induced obese C57Bl/6J mouse assessed as plasma glucose level at 3 mg/kg, po qd administered for 4 weeks (reference value: 297 +/- 15 mg/dL). It counts as functional.
The test system of data set [21] is Mus musculus. Nature of the data set: Antidiabetic activity in diet induced obese C57Bl/6J mouse assessed as liver triglyceride level at 1 mg/kg, po qd administered for 4 weeks (reference value: 210.5 +/- 15.4 mg/g). It is filed as functional.

This note sets out measurements from ChEMBL document CHEMBL2380292, “Discovery of SAR184841, a potent and long-lasting inhibitor of 11β-hydroxysteroid dehydrogenase type 1, active in a physiopathological animal model of T2D” (Bioorg Med Chem Lett, 2013).

SMILES strings stand for the structures.

The inhibition in vivo is the relative decrease from the control value, in per cent.

As to `CC(C)(C)N1CCN(c2ccc(N3CCN(C(=O)N[C@H]4C5CC6CC4C[C@](C(N)=O)(C6)C5)c4ccccc43)nc2)CC1`, the Kp in data set [1] was 224; in data set [4], 2.2; in data set [12] it was 0.14. For the same compound, the Activity in [2] was 127.7 mg/dL; in data set [3], “Non-toxic”; in [5], 142.8 mg/g; in data set [8] it was “Dose-dependent effect”; in data set [10], -23%; in data set [14] it was 2.3 ng/mL. Moreover, the Activity in [15] worked out at 125.1 mg/dL; in data set [16] it was 35 mg/mL; in data set [17], 12.5 ng/mL; in [19] it was 12.5 ng/mL; in [20], 251 mg/dL; in [21] it was 167.4 mg/g. For the same compound, the concentration at 22 h worked out at 3.8 nM in [6] and 2.6 nM in [18]. Besides, the inhibition in vivo at 3 mg/kg in data set [7] was 60%; in data set [9], 40%; in data set [11], more than 90%. The Vd in data set [13] was determined as 14 L/kg.
